Source: ChEMBL document CHEMBL1140293, “Irreversible inactivation of trypanothione reductase by unsaturated Mannich bases: a divinyl ketone as key intermediate” (J Med Chem, 2005)
The source made the active and inactive calls. The rule behind the calls is not given here.

Legend:
[1] = molecular target: Trypanothione reductase (Trypanosoma cruzi) (UniProt P28593); assay: Inhibition of reduced Trypanosoma cruzei trypanothione reductase at freshly prepared 100 uM
Method in brief: (§1)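 Recombinant T. cruzi TR (0.5 μM) preincubated at 25 °C with inhibitor, with or without 200 μM NADPH, in 40 mM HEPES, 1 mM EDTA, pH 7.5; 5 μL aliquots taken over time into standard assay (100 μM NADPH, 110 μM TS2, A340 decrease). Inhibitor from fresh or stored DMSO stock (stored at 4 °C); half-time at 100 μM. Controls: enzyme+NADPH+DMSO, enzyme+inhibitor without NADPH.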

Plasmodium falciparum = assay: Antiparasitic activity against chloroquine-sensitive Plasmodium falciparum 3D7 in erythrocytes; assay type: functional; details: read-out: ED50 (the source's name)
Trypanosoma cruzi = assay: Antiparasitic activity against Trypanosoma cruzi MHOM/CL/00/Tulahuan-LacZ intracellular amastigotes; assay type: functional; details: read-out: ED50 (the source's name)
[2] = Cytotoxicity against human KB cells by Alamar blue assay; assay type: cell-based; details: read-out: ED50 (the source's name)
Method in brief: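 Human oral pharyngeal carcinoma KB cells; Alamar Blue read-out with podophyllotoxin positive control; ED50 calculated relative to blanks and untreated controls.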

[3] = system: Trypanosoma brucei rhodesiense; assay: Antiparasitic activity against Trypanosoma brucei rhodesiense STIB900 blood stream form; assay type: functional; details: read-out: ED50 (the source's name)
Method in brief: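 Bloodstream-form parasites treated for 3 days; viability by tetrazolium salt colorimetric assay with pentamidine isethionate reference; ED50 derived by sigmoidal regression.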

Leishmania donovani = assay: Antiparasitic activity against Leishmania donovani MHOM/ET/67/HU3 intracellular amastigotes; assay type: functional; details: read-out: ED50 (the source's name)
[4] = molecular target: Trypanothione reductase (Trypanosoma cruzi) (UniProt P28593); assay: Inactivation of Trypanosoma cruzei reduced trypanothione reductase at 100 uM stored compound; parameters: scale not given: the % may be the effect or the level left; method in brief: as §1
[5] = molecular target: Trypanothione reductase (Trypanosoma cruzi) (UniProt P28593); assay: Inhibition of Trypanosoma cruzei trypanothione reductase at 5 uM stored compound within 5 mins; method in brief: as §1
[6] = molecular target: Trypanothione reductase (Trypanosoma cruzi) (UniProt P28593); assay: Inhibition of Trypanosoma cruzei reduced trypanothione reductase at 5 uM freshly prepared compound within less than 5 mins; method in brief: as §1
[7] = molecular target: Trypanothione reductase (Trypanosoma cruzi) (UniProt P28593); assay: Inactivation of Trypanosoma cruzei reduced trypanothione reductase at 100 uM freshly prepared compound; parameters: scale not given: the % may be the effect or the level left; method in brief: as §1
[8] = molecular target: Trypanothione reductase (Trypanosoma cruzi) (UniProt P28593); assay: Inactivation of Trypanosoma cruzei trypanothione reductase at 200 uM; method in brief: as §1
[9] = molecular target: Trypanothione reductase (Trypanosoma cruzi) (UniProt P28593); assay: Inhibition of Trypanosoma cruzei reduced trypanothione reductase at 100 uM; method in brief: as §1
[10] = Inhibition of Plasmodium falciparum thioredoxin reductase in presence of 34 uM thioredoxin 2 substrate
Method in brief: (§2)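 Direct assay at 25 °C, NADPH oxidation at 340 nm, 100 μM NADPH, 1% DMSO; six to eight inhibitor levels 0–100 μM, duplicate. TR: 100 μM TS2, 100 mM phosphate pH 7.0. GR (human): 500 or 50 μM GSSG, 100 mM potassium phosphate pH 7.0, 200 mM KCl. P. falciparum TrxR: 34 μM D. melanogaster thioredoxin-2, 100 mM phosphate pH 7.4, 2 mM EDTA.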

[11] = Inhibition of Plasmodium falciparum thioredoxin reductase after 5 min pre-incubation with NADPH in presence of 34 uM thioredoxin 2 substrate
Method in brief: (§3)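 Enzyme (T. cruzi TR, human GR or P. falciparum TrxR) preincubated 5 min at 25 °C with 160 μM NADPH and 0–20 μM inhibitor, 2% DMSO, 50 μL; 5 μL aliquot into respective standard assay with substrate at 5× Km (100 μM TS2, 500 μM GSSG, 34 μM thioredoxin-2), residual activity at 340 nm.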

[12] = molecular target: T1, Glutathione reductase, mitochondrial (Homo sapiens, UniProt P00390); assay: Inhibition of human glutathione reductase after 5 mins pre-incubation with NADPH in presence of 500 uM GSSG substrate; method in brief: as §3
T1 sequence (P00390 whole entry): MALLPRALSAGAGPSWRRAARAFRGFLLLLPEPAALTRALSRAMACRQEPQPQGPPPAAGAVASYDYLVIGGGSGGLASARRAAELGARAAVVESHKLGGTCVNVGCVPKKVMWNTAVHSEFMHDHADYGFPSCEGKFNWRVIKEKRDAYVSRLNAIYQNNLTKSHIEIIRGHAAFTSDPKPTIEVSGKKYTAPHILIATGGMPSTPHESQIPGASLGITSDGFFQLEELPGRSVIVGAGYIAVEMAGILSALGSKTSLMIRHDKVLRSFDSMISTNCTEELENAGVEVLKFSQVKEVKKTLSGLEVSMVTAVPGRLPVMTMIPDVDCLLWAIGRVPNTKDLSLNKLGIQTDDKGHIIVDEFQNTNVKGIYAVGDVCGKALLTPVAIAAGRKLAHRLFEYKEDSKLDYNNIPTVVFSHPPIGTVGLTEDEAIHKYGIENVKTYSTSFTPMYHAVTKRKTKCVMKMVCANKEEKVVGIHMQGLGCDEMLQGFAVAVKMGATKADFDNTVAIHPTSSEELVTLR

[13] = Toxicity in macrophages at >=156 uM; assay type: cell-based; details: human, macrophage
Trypanothione reductase [14] = molecular target: T2, Trypanothione reductase (Trypanosoma cruzi, UniProt P28593); assay: Inhibition of Trypanosoma cruzi trypanothione reductase after 5 mins pre-incubation with NADPH in presence of 100 uM TS2 substrate; method in brief: as §3
T2 sequence (P28593 whole entry): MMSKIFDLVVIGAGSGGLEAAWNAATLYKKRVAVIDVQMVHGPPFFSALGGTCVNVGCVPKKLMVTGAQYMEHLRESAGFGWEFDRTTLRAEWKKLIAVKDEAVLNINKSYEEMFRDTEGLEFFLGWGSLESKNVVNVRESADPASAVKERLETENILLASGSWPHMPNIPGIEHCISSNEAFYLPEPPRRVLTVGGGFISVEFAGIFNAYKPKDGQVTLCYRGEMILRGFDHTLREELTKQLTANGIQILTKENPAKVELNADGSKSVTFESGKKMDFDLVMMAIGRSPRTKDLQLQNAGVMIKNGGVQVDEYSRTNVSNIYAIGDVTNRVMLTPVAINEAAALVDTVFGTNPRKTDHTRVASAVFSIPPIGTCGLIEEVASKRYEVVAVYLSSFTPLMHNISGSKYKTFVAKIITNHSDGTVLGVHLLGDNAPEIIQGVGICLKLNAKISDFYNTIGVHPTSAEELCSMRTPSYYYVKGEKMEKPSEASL

Trypanothione reductase [15] = molecular target: T2, Trypanothione reductase; assay: Inhibition of Trypanosoma cruzi trypanothione reductase in presence of 100 uM TS2 substrate; method in brief: as §2
[16] = molecular target: T1, Glutathione reductase, mitochondrial; assay: Inhibition of human glutathione reductase in presence of 50 uM GSSG substrate; method in brief: as §2
[17] = molecular target: T1, Glutathione reductase, mitochondrial; assay: Inhibition of human glutathione reductase in presence of 500 uM GSSG substrate; method in brief: as §2

Sequence of Trypanothione reductase (Trypanosoma cruzi) (P28593 whole entry, looked up): as the sequence (P28593 whole entry) above

Row | Structure (SMILES) | T1/2 [1] [min] | EC50 (Plasmodium falciparum) [µM] | EC50 (Trypanosoma cruzi) [µM] | CC50 [2] [µM] | EC50 [3] [µM] | EC50 (Leishmania donovani) [µM] | also measured
1 | O=C(/C=C/c1ccccc1Cl)CCN1CCCCC1 | 7.5 | 16.2 | 11.8 | 7.3 | 0.8 | 13 | –
2 | O=C(/C=C/c1ccccc1Cl)CCN1CCOCC1 | 2 | – | – | – | – | – | –
3 | CCN(CC)CCCC(C)Nc1ccnc2cc(Cl)ccc12 (centres undefined) [CHLOROQUINE] | – | 0.0058 | – | – | – | – | –
4 | COc1cc([C@@H]2c3cc4c(cc3[C@H](O)[C@H]3COC(=O)[C@H]23)OCO4)cc(OC)c1OC [PODOFILOX] | – | – | – | 0.07 | – | – | –
5 | CN(C)CCC(=O)/C=C/c1ccccc1Cl | 8.6 | 27 | 8.7 | 14.2 | 1.8 | 41.6 | Activity [4]: > 99%; inhibition [5]: 70%; inhibition [6]: 30%; Activity [7]: > 99%
6 | CN(C)CC(C)(C)C(=O)/C=C/c1ccccc1Cl | – | – | – | – | – | – | Activity [8]: inactive
7 | N=C(N)c1ccc(OCCCCCOc2ccc(C(=N)N)cc2)cc1 [PENTAMIDINE] | – | – | 4.2 | – | 0.0001 | 28.9 | –
8 | O=C(Cn1ccnc1[N+](=O)[O-])NCc1ccccc1 [BENZNIDAZOLE] | – | – | 4.2 | – | – | – | –
9 | O=C1C=CC(c2ccccc2Cl)C1 (centres undefined) | – | – | – | – | – | – | Activity [9]: inactive
10 | C=CC(=O)/C=C/c1ccccc1Cl | < 0.75 | 46.7 | 12.5 | 1230 | 1.9 | 68 | IC50 [10]: 3.7 µM; IC50 [11]: 0.4 µM; IC50 [12]: 5 µM; Activity [13]: Toxic; IC50 (Trypanothione reductase [14]): 2 µM; IC50 (Trypanothione reductase [15]): 8 µM; IC50 [16]: 18.5 µM; IC50 [17]: 190 µM
